From ChEMBL document CHEMBL1123793, “Analysis of structure-activity relationships in renin substrate analogue inhibitory peptides” (J Med Chem, 1987)
pIC50: −log10 of the molar value. *1 amine or outer side, *2 acyl side, *3 side chain or, on linkers, in order; H or OH if unused. Where a SMILES comes first, the peptide text is derived from it. [ ]: non-standard residue; d: D form. The star is where a group is joined. X2 = CC[C@H](C)[C@H](N*)C(=O)NC(=O)[C@@H](N)Cc1ccccc1; Sta = CC(C)C[C@H](N)[C@@H](O)CC(=O)O; X1 = CC(C)CC(N[*:1])C(O)CC(=O)[*:2]; hhPhe = N[C@@H](CCCc1ccccc1)C(=O)O; X3 = CC(=O)[C@H](CCCCN)N*; Orn = NCCC[C@H](N)C(=O)O; Nva = CCC[C@H](N)C(=O)O; For = O=C*

Columns and labels:
[1] = biological target: T1, Renin (Homo sapiens, UniProt P00797); experiment: Inhibitory activity against human plasma renin; format: cell-free
T1 sequence (P00797 whole entry): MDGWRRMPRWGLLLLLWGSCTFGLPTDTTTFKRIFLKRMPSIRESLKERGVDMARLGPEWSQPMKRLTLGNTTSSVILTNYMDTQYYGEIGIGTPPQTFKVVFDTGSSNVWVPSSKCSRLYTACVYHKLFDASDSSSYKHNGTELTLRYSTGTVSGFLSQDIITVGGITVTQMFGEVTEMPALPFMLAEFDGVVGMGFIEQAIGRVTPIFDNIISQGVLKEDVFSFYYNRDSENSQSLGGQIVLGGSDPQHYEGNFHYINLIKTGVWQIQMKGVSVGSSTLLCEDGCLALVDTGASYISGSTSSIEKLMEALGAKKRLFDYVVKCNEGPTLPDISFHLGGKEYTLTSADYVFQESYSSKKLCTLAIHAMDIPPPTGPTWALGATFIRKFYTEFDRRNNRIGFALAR
Outline: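 Pooled human plasma from about 500 hypertensive patients, collected by renal vein catheterization into chilled EDTA, trypsin-activated. PMSF 5 mM, 8-hydroxyquinoline sulfate 3 mM and a further 5 mM EDTA were added, giving about 10 ng AI mL⁻¹ h⁻¹. Plasma at pH 7.4 with serial peptide dilutions was incubated 1 h at 37 °C against a 0 °C blank, quenched at pH 8.5, and angiotensin I was measured by RIA.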

[2] = biological target: T2, Renin (Rattus norvegicus, UniProt P08424); experiment: Inhibitory potency on plasma renin obtained from Sprague-Dawley rats; format: cell-free
T2 sequence (P08424 whole entry): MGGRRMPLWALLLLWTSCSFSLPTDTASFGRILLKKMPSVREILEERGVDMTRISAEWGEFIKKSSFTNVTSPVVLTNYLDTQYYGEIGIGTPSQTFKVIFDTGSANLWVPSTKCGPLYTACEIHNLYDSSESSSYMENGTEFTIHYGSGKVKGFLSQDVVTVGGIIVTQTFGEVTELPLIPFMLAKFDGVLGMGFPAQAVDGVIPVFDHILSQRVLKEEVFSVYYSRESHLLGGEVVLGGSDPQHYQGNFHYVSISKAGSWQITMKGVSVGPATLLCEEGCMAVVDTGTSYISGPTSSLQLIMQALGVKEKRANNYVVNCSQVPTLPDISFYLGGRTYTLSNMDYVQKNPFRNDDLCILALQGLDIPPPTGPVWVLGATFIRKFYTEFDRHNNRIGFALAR
Outline: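 Dog, rabbit or rat plasma was collected into 5 mM EDTA at 0 °C, spun at 4 °C, then given PMSF 5 mM and 8-hydroxyquinoline sulfate 3 mM. Plasma at pH 7.4 with serial inhibitor dilutions was incubated 1 h at 37 °C, with a 0 °C blank. The reaction was quenched at pH 8.5, and angiotensin I was measured by RIA with ¹²⁵I tracer in anti-AI-coated tubes. The ratio is species IC50 divided by human IC50.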

## CC(C)[C@H](NC(=O)[C@H](Cc1ccccc1)NC[C@H](Cc1ccccc1)NC(=O)[C@H](Cc1cnc[nH]1)NC(=O)[C@H](Cc1ccccc1)NC(=O)[C@@H]1CCCN1C(=O)[C@H](N)Cc1cnc[nH]1)C(=O)N[C@@H](Cc1ccc(O)cc1)C(=O)O
[1]
  pIC50: 6.24

## CC[C@H](C)[C@H](NC(=O)[C@H](CCCc1ccccc1)NC(=O)[C@H](Cc1c[nH]cn1)NC(=O)[C@H](Cc1cn(C=O)c2ccccc12)NC(=O)[C@@H]1CCCN1)C(=O)N[C@@H](Cc1ccccc1)C(N)=O (H-PW(For)H[hhPhe]IF-NH2)
[1]
  pIC50: 7.17

## CC[C@H](C)[C@H](NC(=O)[C@H](CCCc1ccccc1)NC(=O)[C@H](Cc1cnc[nH]1)NC(=O)[C@H](Cc1ccccc1)NC(=O)[C@@H]1CCCN1C(=O)[C@H](Cc1cnc[nH]1)NC(=O)[C@@H]1CCCN1)C(=O)N[C@@H](Cc1cnc[nH]1)C(=O)N[C@@H](CCCCN)C(C)=O (H-PHPFH[hhPhe]IH-X3)
[1]
  pIC50: 7.52

## CC[C@H](C)[C@H](NC(=O)CC(O)C(CC(C)C)NC(=O)[C@H](Cc1cnc[nH]1)NC(=O)[C@H](Cc1ccccc1)NC(=O)[C@@H]1CCCN1C(=O)[C@H](Cc1cnc[nH]1)NC(=O)[C@@H]1CCCN1C(C)=O)C(=O)N[C@@H](Cc1cnc[nH]1)C(=O)N[C@@H](CCCCN)C(=O)O (stereo partly drawn) (Ac-PHPFH[X1]IHK-OH)
[1]
  pIC50: 7.70

## CC(C)C[C@H](NC(=O)[C@H](Cc1c[nH]cn1)NC(=O)[C@H](Cc1ccccc1)NC(=O)[C@@H]1CCCN1C(=O)[C@H](Cc1c[nH]cn1)NC(=O)[C@@H]1CCCN1)[C@@H](O)CC(N)=O (H-PHPFH[Sta]-NH2)
[1]
  pIC50: 6.05

## CC[C@H](C)[C@H](NC(=O)CC(O)C(CC(C)C)NC(=O)[C@H](Cc1ccccc1)NC(=O)[C@H](Cc1ccccc1)NC(=O)[C@@H]1CCCN1C(=O)[C@H](Cc1c[nH]cn1)NC(=O)[C@@H]1CCCN1)C(=O)NC(=O)[C@@H](N)Cc1ccccc1 (stereo partly drawn) (H-PHPFF[X1]-X2)
[1]
  pIC50: 7.52

## H-PFHFFVYK-NH2
[1]
  pIC50: 4.00

## CC(C)CC(NC(=O)[C@H](Cc1cnc[nH]1)NC(=O)[C@H](Cc1ccccc1)NC(=O)[C@@H]1CCCN1C(=O)[C@@H](N)Cc1cnc[nH]1)C(O)CC(=O)N[C@H](C(=O)N[C@@H](Cc1ccc(O)cc1)C(=O)N[C@@H](CCCCN)C(=O)O)C(C)C (stereo partly drawn) (H-HPFH[X1]VYK-OH)
[1]
  pIC50: 6.40

## CC[C@H](C)[C@H](NC(=O)[C@H](CCCc1ccccc1)NC(=O)[C@H](Cc1c[nH]cn1)NC(=O)[C@H](Cc1ccccc1)NC(=O)[C@@H]1CCCN1C(=O)[C@H](Cc1cn(C=O)c2ccccc12)NC(=O)[C@@H]1CCCN1)C(=O)N[C@@H](Cc1cn(C=O)c2ccccc12)C(N)=O (H-PW(For)PFH[hhPhe]IW(For)-NH2)
[1]
  pIC50: 7.57

## CC[C@H](C)[C@H](NC(=O)[C@H](CCCc1ccccc1)NC(=O)[C@H](Cc1c[nH]cn1)NC(=O)[C@H](Cc1ccccc1)NC(=O)[C@@H]1CCCN1C(=O)[C@H](Cc1c[nH]cn1)NC(=O)[C@@H]1CCCN1)C(=O)N[C@@H](Cc1ccccc1)C(N)=O (H-PHPFH[hhPhe]IF-NH2)
[1]
  pIC50: 7.52

## CC[C@H](C)[C@H](NC(=O)CC(O)C(CC(C)C)NC(=O)[C@H](Cc1c[nH]cn1)NC(=O)[C@H](Cc1ccccc1)NC(=O)[C@@H]1CCCN1)C(=O)N[C@@H](Cc1c[nH]cn1)C(=O)N[C@@H](CCCCN)C(=O)O (stereo partly drawn) (H-PFH[X1]IHK-OH)
[1]
  pIC50: 6.05

## CC[C@H](C)[C@H](NC(=O)CC(O)C(CC(C)C)NC(=O)[C@H](Cc1cnc[nH]1)NC(=O)[C@H](Cc1ccccc1)NC(=O)[C@@H]1CCCN1)C(=O)NC(=O)[C@@H](N)Cc1ccccc1 (stereo partly drawn)
[1]
  pIC50: 6.66

## CCC[C@H](NC(=O)[C@H](Cc1c[nH]cn1)NC(=O)[C@H](Cc1ccccc1)NC(=O)[C@@H]1CCCN1C(=O)[C@H](Cc1c[nH]cn1)NC(=O)[C@@H]1CCCN1)C(=O)N[C@H](C(=O)NC(=O)[C@@H](N)Cc1ccccc1)[C@@H](C)CC (H-PHPFH[Nva]-X2)
[1]
  pIC50: < 3.00

## CC[C@H](C)[C@H](NC(=O)[C@H](CCCc1ccccc1)NC(=O)[C@H](Cc1c[nH]cn1)NC(=O)[C@H](Cc1cn(C=O)c2ccccc12)NC(=O)[C@@H]1CCCN1)C(=O)N[C@@H](Cc1cn(C=O)c2ccccc12)C(N)=O (H-PW(For)H[hhPhe]IW(For)-NH2)
[1]
  pIC50: 6.62

## CC[C@H](C)[C@H](NC(=O)[C@H](CCCc1ccccc1)NC(=O)[C@H](CCCCN)NC(=O)[C@H](Cc1ccccc1)NC(=O)[C@@H]1CCCN1C(=O)[C@H](Cc1c[nH]cn1)NC(=O)[C@@H]1CCCN1)C(=O)N[C@@H](Cc1ccccc1)C(N)=O (H-PHPFK[hhPhe]IF-NH2)
[1]
  pIC50: 5.41

## CC(C)[C@H](NC(=O)[C@@H](CCCc1ccccc1)NC(=O)[C@H](Cc1c[nH]cn1)NC(=O)[C@H](Cc1ccccc1)NC(=O)[C@@H]1CCCN1C(=O)[C@H](Cc1c[nH]cn1)NC(=O)[C@@H]1CCCN1)C(=O)N[C@@H](Cc1ccc(O)cc1)C(=O)N[C@@H](CCCCN)C(N)=O
[1]
  pIC50: 7.57

## CC[C@H](C)[C@H](NC(=O)[C@H](CCCc1ccccc1)NC(=O)[C@H](Cc1c[nH]cn1)NC(=O)[C@H](Cc1cn(C=O)c2ccccc12)NC(=O)[C@@H]1CCCN1C(=O)[C@H](Cc1cn(C=O)c2ccccc12)NC(=O)[C@@H]1CCCN1)C(=O)N[C@@H](Cc1cn(C=O)c2ccccc12)C(N)=O (H-PW(For)PW(For)H[hhPhe]IW(For)-NH2)
[1]
  pIC50: 7.31

## CC(C)[C@H](NC(=O)[C@H](CCCN)NC(=O)[C@H](Cc1c[nH]cn1)NC(=O)[C@H](Cc1ccccc1)NC(=O)[C@@H]1CCCN1)C(=O)N[C@@H](Cc1ccc(O)cc1)C(=O)N[C@@H](CCCCN)C(N)=O (H-PFH[Orn]VYK-NH2)
[1]
  pIC50: 4.00

## CC[C@H](C)[C@H](NC(=O)CC(O)C(CC(C)C)NC(=O)[C@H](Cc1cnc[nH]1)NC(=O)[C@H](Cc1ccccc1)NC(=O)[C@@H]1CCCN1C(C)=O)C(=O)N[C@@H](Cc1cnc[nH]1)C(=O)N[C@@H](CCCCN)C(=O)O (stereo partly drawn) (Ac-PFH[X1]IHK-OH)
[1]
  pIC50: 7.40

## CC[C@H](C)[C@H](NC(=O)[C@H](CCCc1ccccc1)NC(=O)[C@H](Cc1cnc[nH]1)NC(=O)[C@H](Cc1ccccc1)NC(=O)[C@@H]1CCCN1C(C)=O)C(=O)N[C@@H](Cc1cnc[nH]1)C(=O)N[C@@H](CCCCN)C(C)=O (Ac-PFH[hhPhe]IH-X3)
[1]
  pIC50: 7.34

## CC(C)CC(NC(=O)[C@H](Cc1c[nH]cn1)NC(=O)[C@H](Cc1ccccc1)NC(=O)[C@@H]1CCCN1)C(O)CC(N)=O (stereo partly drawn)
[1]
  pIC50: 4.17

## CC[C@H](C)[C@H](NC(=O)CC(O)C(CC(C)C)NC(=O)[C@H](Cc1cnc[nH]1)NC(=O)[C@H](Cc1ccccc1)NC(=O)[C@@H]1CCCN1C(=O)[C@H](Cc1cn(C=O)c2ccccc12)NC(=O)[C@@H]1CCCN1)C(=O)N[C@@H](Cc1cn(C=O)c2ccccc12)C(N)=O (stereo partly drawn) (H-PW(For)PFH[X1]IW(For)-NH2)
[1]
  pIC50: 7.80

## CC[C@H](C)[C@H](NC(=O)CC(O)C(CC(C)C)NC(=O)[C@H](Cc1ccccc1)NC(=O)[C@H](Cc1ccccc1)NC(=O)[C@@H]1CCCN1)C(=O)NC(=O)[C@@H](N)Cc1ccccc1 (stereo partly drawn)
[1]
  pIC50: 6.37

## CC[C@H](C)[C@H](NC(=O)CC(O)C(CC(C)C)NC(=O)[C@@H](N)Cc1ccccc1)C(=O)NC(=O)[C@@H](N)Cc1ccccc1 (stereo partly drawn)
[1]
  pIC50: < 4.00

## CC[C@H](C)[C@H](NC(=O)[C@H](CCCc1ccccc1)NC(=O)[C@H](Cc1c[nH]cn1)NC(=O)[C@H](Cc1cn(C=O)c2ccccc12)NC(=O)[C@@H]1CCCN1C(=O)[C@H](Cc1cn(C=O)c2ccccc12)NC(=O)[C@@H]1CCCN1)C(=O)N[C@@H](Cc1ccccc1)C(N)=O (H-PW(For)PW(For)H[hhPhe]IF-NH2)
[1]
  pIC50: 7.52

## H-PHPFRFFVYK-OH
[1]
  pIC50: 3.70

## CC[C@H](C)[C@H](NC(=O)C[C@H](O)[C@H](CC(C)C)NC(=O)[C@H](Cc1c[nH]cn1)NC(=O)[C@H](Cc1ccccc1)NC(=O)[C@@H]1CCCN1C(=O)[C@H](Cc1c[nH]cn1)NC(=O)[C@@H]1CCCN1)C(=O)N[C@@H](Cc1ccccc1)C(N)=O (H-PHPFH[Sta]IF-NH2)
[2]
  pIC50: < 6.00

## H-PHPFHFFFVYK-OH [RIP]
[1]
  pIC50: 5.28
